Source: ChEMBL document CHEMBL5321214, “Targeting the multifaceted neurotoxicity of Alzheimer's disease by tailored functionalisation of the curcumin scaffold” (Eur J Med Chem, 2023)
Active and inactive are the calls of the source. The calls are words filed in the database; no cut-off is given here.

Tests used:
Drosophila [1] = assay: Antioxidant activity in Spastin Drosophila (Tubulin/Gal4 RNAi DSpast) neurodegenerative model assessed as decrease in intracelluar ROS level in A2 muscle at 10 uM flies raised in compound-enriched food by DHE staining based fluorescence analysis; type: functional, organism-based
Outline: (§1)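 Spastin-RNAi (Tubulin-Gal4 cross, 28 °C) third-instar larvae raised on compound-enriched food, dissected in HL3, stained 30 min with 30 μM DHE, fixed in 4% PFA, DAPI counterstained. Confocal imaging (DHE 580–630 nm); two 2500 μm² ROIs per muscle or two 1900 μm² ROIs per brain, 10–15 larvae per group; DHE/DAPI ratio.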

Drosophila [2] = assay: Downregulation of Nrf2 transcript expression in Spastin Drosophila (Tubulin/Gal4 RNAi DSpast) neurodegenerative model at 10 uM flies raised in compound-enriched food by real-time PCR analysis; type: functional
Outline: (§2)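 Total RNA from 5 third-instar Spastin-RNAi larvae raised on standard or compound-enriched food; Tubulin-Gal4/+ as control line. One-step SYBR RT-qPCR normalised to Rp49 by the 2^−ΔΔCt method. n = 3 experiments; one-way ANOVA, Tukey's test.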

Microglia [3] = assay: Antiinflammatory activity against Sprague-Dawley rat microglial cells assessed as inhibition of LPS-induced TNF-alpha production at 1 to 5 uM pretreated with compound for 1 hr followed by LPS stimulation for 24 hrs by ELISA; type: functional, cell-based; details: dose 1-5 µM, time 25.0 hrs
Outline: (§3)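 Primary cortical rat microglia in DMSO (≤0.1%) or vehicle for 1 h, then 100 ng/mL LPS for 24 h. TNF-α and IL-1β in culture medium by ELISA against standard curves (pg/mL), expressed as % of LPS-stimulated cultures. Mean ± SEM of 3 independent experiments; one-way ANOVA, Holm-Sidak test.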

Drosophila [4] = assay: Downregulation of SOD1 transcript expression in Spastin Drosophila (Tubulin/Gal4 RNAi DSpast) neurodegenerative model at 10 uM flies raised in compound-enriched food by real-time PCR analysis; type: functional; outline: as §2
[5] = Toxicity against Drosophila W1118 assessed as proportion of eclosed-flies at 30 uM measured after 72 hrs
Microglia [6] = assay: Antiinflammatory activity against Sprague-Dawley rat microglial cells assessed as downregulation of TNF-alpha mRNA expression at 5 uM pretreated with compound for 1 hr followed by LPS stimulation for 6 hrs by real-time PCR analysis; type: functional, cell-based; details: time 7.0 hrs
Outline: (§4)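 Primary cortical microglia (postnatal day 1 rat pups, shaken off mixed glial cultures, ~97% Iba1-positive). Compound (DMSO ≤0.1%) for 1 h, then 100 ng/mL ultra-pure E. coli LPS for 6 h. QIAzol RNA extraction, SuperScript IV reverse transcription, real-time PCR. Mean ± SEM, n = 3 in triplicate; one-way ANOVA, Holm-Sidak test.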

[7] = target: Keap1/Nrf2 (Homo sapiens) (UniProt Q16236+Q14145); assay: Activation of Keap1/Nrf2 in human SH-SY5Y cells assessed as Nrf2 nuclear translocation by measuring increase in nuclear to cytosolic Nrf2 ratio at 2.5 uM incubated for 3 hrs by western blot analysis; type: cell-based; details: filed as activator
Outline: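 SH-SY5Y seeded 2×10^6 cells/dish, grown 24 h, then exposed 3 h at 37 °C, 5% CO2. Nuclear and cytosolic fractions immunoblotted for Nrf2, membranes stripped and reprobed for β-actin and lamin B1 as loading references. Mean ± SEM of three independent experiments; one-way ANOVA with Dunnett's test.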

Microglia [8] = assay: Antiinflammatory activity against Sprague-Dawley rat microglial cells assessed as downregulation of NLRP3 mRNA expression at 5 uM pretreated with compound for 1 hr followed by LPS stimulation for 6 hrs by real-time PCR analysis; type: functional, cell-based; details: time 7.0 hrs; outline: as §4
[9] = target: Amyloid-beta precursor protein (Homo sapiens) (UniProt P05067); assay: Anti-oligomeric activity against Abeta42 (unknown origin) assessed as depletion of the formation of toxic HMW Abeta42 oligomers at 5 uM measured at day 7 from sample solubilization by capillary electrophoresis assay; details: time 7.0 day
Outline: (§5)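 Aβ42 stock diluted to 221 μM in 20 mM sodium phosphate pH 7.4 containing compound (ethanol stocks 1.53 mM). Capillary electrophoresis: BGE 80 mM sodium phosphate pH 7.4, 30 mbar × 3 s hydrodynamic injection, +12 kV, 25 °C, 200 nm detection. Oligomers assigned by effective mobility; HMW oligomer peak quantified semiquantitatively as normalised area %.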

Microglia [10] = assay: Antiinflammatory activity against Sprague-Dawley rat microglial cells assessed as downregulation of IL-1 beta mRNA expression at 5 uM pretreated with compound for 1 hr followed by LPS stimulation for 6 hrs by real-time PCR analysis; type: functional, cell-based; details: time 7.0 hrs; outline: as §4
[11] = Toxicity against Drosophila W1118 assessed as proportion of eclosed-flies at 10 uM measured after 72 hrs
[12] = Toxicity against Drosophila W1118 assessed as proportion of eclosed-flies at 20 uM measured after 72 hrs
[13] = Effect on TNF-alpha release in Sprague-Dawley rat microglial cells at 5 uM by ELISA; type: toxicity, cell-based; details: microglia; outline: as §3
SH-SY5Y [14] = assay: Antioxidant activity in human SH-SY5Y cells assessed as reduction in intracellular ROS formation at 2.5 uM incubated for 24 hrs followed by incubation with t-BuOOH for 30 mins by H2DCF-DA staining based fluorescence analysis; type: functional; details: time 24.5 hrs
Outline: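 SH-SY5Y (2×10^4 cells/well) exposed to 2.5 μM for 24 h, loaded with H2DCF-DA 30 min at room temperature, probe removed, then challenged with 50 μM t-BuOOH 30 min at room temperature. Fluorescence ex 485/em 535 nm, expressed as % ROS increase. Three independent experiments; one-way ANOVA with Dunnett's test.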

SH-SY5Y [15] = assay: Cytotoxicity against human SH-SY5Y cells assessed as decrease in cell viability at >5 uM incubated for 24 hrs by MTT assay; type: toxicity, cell-based
Outline: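 SH-SY5Y, 2×10^4 cells/well, grown 24 h then exposed 24 h (1.25–40 μM) at 37 °C, 5% CO2. MTT 0.5 mg/mL in HBSS for 2 h, washed, formazan dissolved in isopropanol, read at 570 nm (reference 690 nm).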

Drosophila [16] = assay: Effect on CAT transcript expression in Spastin Drosophila (Tubulin/Gal4 RNAi DSpast) neurodegenerative model at 10 uM flies raised in compound-enriched food by real-time PCR analysis; type: functional; outline: as §2
Microglia [17] = assay: Antiinflammatory activity against Sprague-Dawley rat microglial cells assessed as inhibition of LPS-induced IL-1 beta production at 1 to 5 uM pretreated with compound for 1 hr followed by LPS stimulation for 24 hrs by ELISA; type: functional, cell-based; details: dose 1-5 µM, time 25.0 hrs; outline: as §3
SH-SY5Y [18] = assay: Antioxidant activity in human SH-SY5Y cells assessed as increase in intracellular GSH level at 2.5 uM incubated for 24 hrs by […] fluorescence analysis; type: functional
Outline: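 SH-SY5Y (2×10^4 cells/well) grown 24 h, then exposed to 2.5 μM for 24 h at 37 °C. Fluorescent probe added 30 min at 37 °C; read at ex 355/em 460 nm. GSH (μM) from a GSH standard curve. Mean ± SEM of three experiments; one-way ANOVA with Dunnett's test.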

Microglia [19] = assay: Cytotoxicity against Sprague-Dawley rat microglial cells assessed as decrease in cell viability at 10 uM incubated for 24 hrs by MTT assay; type: toxicity, cell-based
Outline: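 Primary rat microglia, 6×10^4 cells/well, switched to serum-free medium 1 h before 24 h exposure (1–20 μM, DMSO ≤0.1%). MTT 0.18 mg/mL for 4 h at 37 °C, formazan dissolved in DMSO, absorbance 570 nm (reference 630 nm). Vehicle-treated cells = 100% viability.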

[20] = Toxicity against Drosophila W1118 assessed as minimum toxic concentration by measuring eclosion rate measured for 72 hrs
[21] = target: Amyloid-beta precursor protein (Homo sapiens) (UniProt P05067); assay: Anti-oligomeric activity against Abeta42 (unknown origin) assessed as depletion of the formation of toxic HMW Abeta42 oligomers at 1 uM measured at day 7 to 10 from sample solubilization by capillary electrophoresis assay; details: time 7-10 day; outline: as §5
[22] = Effect on IL-1 beta release in Sprague-Dawley rat microglial cells at 5 uM by ELISA; type: toxicity, cell-based; details: microglia; outline: as §3
Drosophila [23] = assay: Antioxidant activity in Spastin Drosophila (Tubulin/Gal4 RNAi DSpast) neurodegenerative model assessed as decrease in intracelluar ROS level in brain at 10 uM flies raised in compound-enriched food by DHE staining based fluorescence analysis; type: functional, organism-based; outline: as §1
[24] = Toxicity against Drosophila W1118 assessed as proportion of eclosed-flies at 1 uM measured after 72 hrs
[25] = Toxicity against Drosophila W1118 assessed as proportion of eclosed-flies at 50 uM measured after 72 hrs

Amyloid-beta precursor protein (Homo sapiens), sequence (P05067 whole entry): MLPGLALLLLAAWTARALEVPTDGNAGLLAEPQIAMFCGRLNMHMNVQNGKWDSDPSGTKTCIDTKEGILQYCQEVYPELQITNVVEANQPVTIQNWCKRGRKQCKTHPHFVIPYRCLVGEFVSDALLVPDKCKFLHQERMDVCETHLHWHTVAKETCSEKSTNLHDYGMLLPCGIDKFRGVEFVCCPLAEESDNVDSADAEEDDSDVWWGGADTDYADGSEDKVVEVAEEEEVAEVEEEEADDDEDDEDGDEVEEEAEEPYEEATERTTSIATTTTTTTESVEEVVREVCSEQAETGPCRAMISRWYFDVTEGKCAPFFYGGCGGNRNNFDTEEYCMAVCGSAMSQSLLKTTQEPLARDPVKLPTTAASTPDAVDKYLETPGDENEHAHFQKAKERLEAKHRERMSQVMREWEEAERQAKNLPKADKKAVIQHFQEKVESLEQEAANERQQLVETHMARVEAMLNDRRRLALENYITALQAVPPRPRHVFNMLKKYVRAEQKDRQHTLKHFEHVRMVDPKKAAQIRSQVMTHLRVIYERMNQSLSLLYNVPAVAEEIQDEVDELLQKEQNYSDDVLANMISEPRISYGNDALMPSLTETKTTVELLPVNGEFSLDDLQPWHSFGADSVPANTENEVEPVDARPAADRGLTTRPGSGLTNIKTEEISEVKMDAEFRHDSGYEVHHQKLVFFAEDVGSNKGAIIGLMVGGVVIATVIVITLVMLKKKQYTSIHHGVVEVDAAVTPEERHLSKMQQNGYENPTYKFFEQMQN
Keap1/Nrf2 (Homo sapiens), sequence (Q14145 whole entry, looked up): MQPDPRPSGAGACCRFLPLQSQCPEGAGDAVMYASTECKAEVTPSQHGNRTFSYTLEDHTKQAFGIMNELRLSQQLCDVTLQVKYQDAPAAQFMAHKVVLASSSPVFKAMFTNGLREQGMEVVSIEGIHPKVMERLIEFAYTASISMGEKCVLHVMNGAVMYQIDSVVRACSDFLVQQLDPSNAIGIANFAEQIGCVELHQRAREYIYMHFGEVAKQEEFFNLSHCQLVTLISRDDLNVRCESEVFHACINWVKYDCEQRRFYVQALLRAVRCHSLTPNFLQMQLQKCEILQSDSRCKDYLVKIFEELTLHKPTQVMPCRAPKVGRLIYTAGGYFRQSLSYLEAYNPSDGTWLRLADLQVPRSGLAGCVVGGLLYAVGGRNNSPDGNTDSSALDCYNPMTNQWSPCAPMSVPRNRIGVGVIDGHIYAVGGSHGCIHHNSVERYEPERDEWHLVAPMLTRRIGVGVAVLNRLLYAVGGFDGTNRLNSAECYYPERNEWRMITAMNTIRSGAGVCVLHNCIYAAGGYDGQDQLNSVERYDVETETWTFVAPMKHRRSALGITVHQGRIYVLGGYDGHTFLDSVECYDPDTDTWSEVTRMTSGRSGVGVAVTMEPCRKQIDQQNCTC
Keap1/Nrf2 (Homo sapiens), sequence (Q16236 whole entry, looked up): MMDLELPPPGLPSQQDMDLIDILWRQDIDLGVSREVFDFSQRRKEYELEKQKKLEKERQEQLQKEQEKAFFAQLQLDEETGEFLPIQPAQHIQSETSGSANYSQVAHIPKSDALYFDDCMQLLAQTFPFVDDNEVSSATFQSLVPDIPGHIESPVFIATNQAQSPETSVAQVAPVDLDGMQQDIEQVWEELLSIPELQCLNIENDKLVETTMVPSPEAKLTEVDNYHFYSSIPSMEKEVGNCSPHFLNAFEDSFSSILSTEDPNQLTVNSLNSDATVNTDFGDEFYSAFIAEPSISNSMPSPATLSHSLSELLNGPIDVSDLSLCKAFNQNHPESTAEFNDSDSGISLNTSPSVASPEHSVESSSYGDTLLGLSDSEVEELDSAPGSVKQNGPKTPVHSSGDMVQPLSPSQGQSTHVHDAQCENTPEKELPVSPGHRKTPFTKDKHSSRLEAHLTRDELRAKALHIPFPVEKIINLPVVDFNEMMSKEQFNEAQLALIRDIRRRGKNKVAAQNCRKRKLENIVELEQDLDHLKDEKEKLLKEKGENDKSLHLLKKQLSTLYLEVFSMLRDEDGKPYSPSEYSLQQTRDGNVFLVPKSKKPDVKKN

In the case of `CCOC(=O)Cn1cc(C/C(C(=O)/C=C/c2ccc(OC)cc2)=C(O)\C=C\c2ccc(OC)cc2)nn1`, the Activity (Drosophila [1]) is reported as “Active”, the inhibition (Drosophila [2]) is reported as “Active” and the Activity (Microglia [3]) is reported as “Active”. For the same compound, the inhibition (Drosophila [4]) was “Active”, the Activity [5] was 81.642% and the Activity (Microglia [6]) was “Active”. The Activity [7] was “Active”, the Activity (Microglia [8]) was “Active” and the Activity [9] was “Active”. The Activity (Microglia [10]) was “Active”, the Activity [11] was 94.732% and the Activity [12] was 83.806%. For the same compound, the Activity [13] was “Non-Toxic”, the inhibition at 2.5 µM (SH-SY5Y [14]) was 28% and the Activity (SH-SY5Y [15]) was “Toxic”. For the same compound, the Activity (Drosophila [16]) was “inactive”, the Activity (Microglia [17]) was “Active” and the Activity (SH-SY5Y [18]) was “Active”. For the same compound, the Activity (Microglia [19]) was “Toxic”, the MTC [20] was 10 µM and the Activity [21] was “Active”. For the same compound, the Activity [22] was “Non-Toxic”, the Activity (Drosophila [23]) was “Active” and the Activity [24] was 94.037%. For the same compound, the Activity [25] was 68.373%.
